In ChEMBL document CHEMBL1135379, “Polyhydroxylated azepanes as new motifs for DNA minor groove binding agents” (2002):

Experiments:
Nucleic Acid [1] = experiment: Concentration required to displace 50% of the ethidium from a preformed, intercalated complex; format: nucleic-acid assay
Procedure, shortened: (§1)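 Ethidium displacement (Cain et al. method), pH 7.0. A preformed DNA–ethidium intercalated complex in HEPES buffer with NaCl and EDTA is titrated with ligand while intercalated-ethidium fluorescence is monitored. C50 is the ligand concentration that displaces 50% of the ethidium. K_app = (1.26 × K_e)/C50, using the known ethidium binding constant under these conditions. Means of three experiments.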

HT-29 = experiment: Tested for in vitro concentration required to inhibit growth by 50% against HT-29 human colon cancer cell line; format: functional
Nucleic Acid [2] = experiment: Apparent binding constant was calculated; format: nucleic-acid assay; procedure, shortened: as §1
MCF7 = experiment: Tested for in vitro concentration required to inhibit growth by 50% against MCF-7 human breast cancer cell line cell line; format: functional
HCT-116 = experiment: Tested for in vitro concentration required to inhibit growth by 50% against HCT116 human colon cancer cell line; format: functional
NCI/ADR-RES = experiment: Tested for in vitro concentration required to inhibit growth by 50% against MCF-7/ADR human breast cancer cell line cell line; format: functional

## CC1(C)O[C@H]2[C@H](O1)[C@H](O)CN(c1ccc(OCCCOc3ccc(N4C[C@@H](O)[C@H]5OC(C)(C)O[C@@H]5[C@H](O)C4)cc3)cc1)C[C@H]2O
Nucleic Acid [1]
  C50: 703 µM
HT-29
  GI50: 40 µM
Nucleic Acid [2]
  K app: 17000 M⁻¹
MCF7
  GI50: 33 µM
HCT-116
  GI50: 32 µM
NCI/ADR-RES
  GI50: > 50 µM

## Cn1cc(NC(=O)c2cc(NC(=O)c3cc(NC=O)cn3C)cn2C)cc1C(=O)NCCC(=N)N
Nucleic Acid [1]
  C50: 1.8 µM
Nucleic Acid [2]
  K app: 6.7e+06 M⁻¹

## OC1CN(Cc2ccc(OCCCOc3ccc(CN4C[C@@H](O)[C@@H](O)[C@H](O)[C@H](O)C4)cc3)cc2)C[C@@H](O)[C@@H](O)C1O (single isomer, unassigned)
Nucleic Acid [1]
  C50: 61.6 µM
HT-29
  GI50: 24 µM
Nucleic Acid [2]
  K app: 190000 M⁻¹
MCF7
  GI50: > 50 µM
HCT-116
  GI50: > 50 µM
NCI/ADR-RES
  GI50: > 50 µM

## CC1(C)O[C@H]2[C@H](O1)[C@H](O)CN(Cc1ccc(OCCCOc3ccc(CN4CC(O)[C@H]5OC(C)(C)O[C@@H]5[C@H](O)C4)cc3)cc1)C[C@H]2O (single isomer, unassigned)
HT-29
  GI50: 23 µM
MCF7
  GI50: 24 µM
HCT-116
  GI50: 6 µM
NCI/ADR-RES
  GI50: 10 µM

## OC1CN(Cc2ccc(OCCCOc3ccc(CN4C[C@H](O)[C@@H](O)[C@H](O)[C@@H](O)C4)cc3)cc2)C[C@H](O)[C@@H](O)C1O (single isomer, unassigned)
Nucleic Acid [1]
  C50: 97 µM
Nucleic Acid [2]
  K app: 120000 M⁻¹

## O=C(O)CCCc1ccc(N(CCCl)CCCl)cc1 [CHLORAMBUCIL]
HT-29
  GI50: 129 µM
MCF7
  GI50: 30 µM
HCT-116
  GI50: 105 µM
NCI/ADR-RES
  GI50: 56 µM

## COc1cccc2c1C(=O)c1c(O)c3c(c(O)c1C2=O)C[C@@](O)(C(=O)CO)C[C@@H]3O[C@H]1C[C@H](N)[C@H](O)[C@H](C)O1 [DOXORUBICIN]
HT-29
  GI50: 0.056 µM
MCF7
  GI50: 0.013 µM
HCT-116
  GI50: 0.023 µM
NCI/ADR-RES
  GI50: 16.7 µM

## N=C(N)c1ccc(OCCCOc2ccc(C(=N)N)cc2)cc1 [PROPAMIDINE]
Nucleic Acid [1]
  C50: 25.6 µM
HT-29
  GI50: > 50 µM
Nucleic Acid [2]
  K app: 470000 M⁻¹
MCF7
  GI50: 9 µM
HCT-116
  GI50: 11 µM
